# Assay results taken from publication PMC3190051 (Bioorganic & medicinal chemistry letters, 2011).
# Residue numbers refer to the chain shown, from its start. Read-outs that look alike come from different tables or passages of the source.
# Tests used:
# [1] = test system: M2–M5; assay: M2–M5 selectivity, full CRCs in HTS high-expressing CHO cell lines; assay type: cell-based, rat; conditions: read-out: M2–M5 EC50s; HTS high-expressing CHO cell line; average of at least three determinations
# [2] = target: T1, M1 (Rattus norvegicus, UniProt P08482); assay: functional M1 agonist assay in rat HTS high-expressing CHO cell line; assay type: cell-based; conditions: 10 µM M1 single point screen
# T1 sequence (P08482 1-460): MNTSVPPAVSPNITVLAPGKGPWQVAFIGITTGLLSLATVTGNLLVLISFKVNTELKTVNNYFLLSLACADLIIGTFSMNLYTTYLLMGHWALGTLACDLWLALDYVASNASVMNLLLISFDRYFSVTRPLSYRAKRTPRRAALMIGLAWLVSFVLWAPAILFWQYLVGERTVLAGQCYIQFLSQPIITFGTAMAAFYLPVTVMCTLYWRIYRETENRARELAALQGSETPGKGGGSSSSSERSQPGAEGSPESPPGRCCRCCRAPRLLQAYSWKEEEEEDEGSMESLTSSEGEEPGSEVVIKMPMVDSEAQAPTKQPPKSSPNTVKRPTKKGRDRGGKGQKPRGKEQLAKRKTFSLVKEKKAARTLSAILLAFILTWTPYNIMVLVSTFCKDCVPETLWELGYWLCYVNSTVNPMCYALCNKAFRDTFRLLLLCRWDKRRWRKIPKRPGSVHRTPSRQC
# [3] = test system: 68 GPCRs, ion channels and transporters (including all the BARs); assay: radioligand binding panel of 68 GPCRs, ion channels and transporters; conditions: 10 µM
# [4] = target: D2 receptor (Homo sapiens, UniProt P14416); assay: functional D2 antagonism CRC; assay type: cell-based
# [5] = test system: NMDA receptor currents in hippocampal CA1 pyramidal cells; assay: potentiation of NMDA receptor currents, whole cell recording; assay type: cell-based; conditions: 30 µM
# Summary of the method: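 Whole-cell recording of NMDA-evoked currents in hippocampal CA1 pyramidal cells. Current amplitude was normalized and followed over time before, during and after application of 30 µM test compound.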
# [6] = intrinsic clearance, rat; assay type: in vitro ADME
# [7] = intrinsic clearance, human; assay type: in vitro ADME
# [8] = oral plasma:brain level; assay type: in vivo, male Sprague-Dawley rats; conditions: 10 mg/kg oral, 90 minute endpoint, individual animal
# [9] = target: T2, M1 (Homo sapiens, UniProt P11229); assay: M1 agonist assay in new cell lines with expression resembling native levels; assay type: cell-based, rat and human; conditions: new cell lines with expression more closely resembling native levels
# T2 sequence (P11229 1-460): T1 sequence (P08482 1-460) with V5A, S254T, S309P, K320R, G337A, V413I
# [10] = test system: TREx293-hM1 cells
# [11] = test system: M2–M5; conditions: read-out: EC50 versus M2–M5; ML071 probe data; cited from earlier work
# [12] = test system: 68 GPCRs, ion channels and transporters (including all the BARs); conditions: 10 µM; cited from earlier work
# [13] = test system: TREx293-hM1 cells; conditions: in cell culture; cited from earlier work
# [14] = test system: NMDA receptor currents in hippocampal CA1 pyramidal cells; conditions: cited from earlier work
# D2 receptor, sequence (P14416 whole entry): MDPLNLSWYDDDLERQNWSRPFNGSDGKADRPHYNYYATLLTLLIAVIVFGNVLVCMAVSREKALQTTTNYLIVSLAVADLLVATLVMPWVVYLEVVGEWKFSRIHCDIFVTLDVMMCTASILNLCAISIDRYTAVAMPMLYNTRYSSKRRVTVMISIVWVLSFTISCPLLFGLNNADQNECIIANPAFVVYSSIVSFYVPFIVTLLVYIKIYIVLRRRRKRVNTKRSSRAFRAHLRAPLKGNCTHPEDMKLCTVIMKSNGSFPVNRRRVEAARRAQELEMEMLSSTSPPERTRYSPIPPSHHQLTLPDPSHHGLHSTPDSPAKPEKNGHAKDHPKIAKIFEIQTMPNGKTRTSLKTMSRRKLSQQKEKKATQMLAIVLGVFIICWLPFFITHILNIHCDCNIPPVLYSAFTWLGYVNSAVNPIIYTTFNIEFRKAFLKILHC
smiles,measurement,setting,value
CCOC(=O)N1CCC(N2CCC[C@@H](NC(=O)c3ccc(OC)cc3)C2)CC1 [20i],EC50,[1],> 10 µM
CCOC(=O)N1CCC(N2CCC[C@@H](NC(=O)c3ccc(C)cc3)C2)CC1 [20f],EC50,[1],> 10 µM
CCOC(=O)N1CCC(N2CCC[C@@H](NC(=O)c3ccc(F)c(F)c3)C2)CC1 [20e],EC50,[1],> 10 µM
CCOC(=O)N1CCC(N2CCC[C@@H](NC(=O)C3CCCCC3)C2)CC1 [20g],EC50,[1],> 10 µM
CCOC(=O)N1CCC(N2C[C@H]3CN(C(=O)c4ccccc4C)C[C@H]3C2)CC1 [compound 15],M1 activation,[2],less than 30%
CCOC(=O)N1CCC(N2CCC[C@@H](NC(=O)c3ccc(F)cc3C)C2)CC1 [20a],EC50,[1],> 10 µM
CCOC(=O)N1CCC(N2CCC[C@@H](NC(=O)c3cccs3)C2)CC1 [20h],EC50,[1],> 10 µM
CCOC(=O)N1CCC(N2CCC[C@@H](NC(=O)c3ccccc3)C2)CC1 [20b],EC50,[1],> 10 µM
CCOC(=O)N1CCC(N2CCC[C@@H](NC(=O)c3ccccc3C)C2)CC1 [compound 17],M1 activation,[2],full activation of M1
same,EC50,[1],> 30 µM
same,inhibition in radioligand binding panel,[3],≤ 30%
same,functional activity at the D2 receptor,[4],no functional activity
same,persistence of potentiation after washout,[5],10 min
same,effect on NMDA receptor currents,[5]; listed as VU0364572,potentiates NMDA receptor currents
same,CLint scaled,[6],23.4 mL/min/kg
same,CLint scaled,[7],11.2 mL/min/kg
same,Brain,[8],1.89 µM
same,Brain:Plasma,[8],1.17
same,Plasma,[8],1.62 µM
same,concentration at 90 min,"[8]; male, Sprague-Dawley, rat, brain, oral, 10 mg/kg",2230 nM
same,Kp at 1.5 h,"[8]; male, Sprague-Dawley, rat, brain/plasma, po, 10 mg/kg, Brain:Plasma",1.54
same,ACh Max versus high-expressing HTS lines,[9],slightly lower ACh Max
CCOC(=O)N1CCC(N2C[C@@H]3C[C@H]2CN3C(=O)c2ccccc2C)CC1 [compound 14],M1 activation,[2],less than 30%
CCOC(=O)N1CCC(N2CCC[C@@H](NC(=O)c3cccc(OC)c3)C2)CC1 [20d],EC50,[1],> 10 µM
C[N+](C)(C)CCOC(N)=O.[Cl-] [carbachol],increase in soluble APP (sAPPα),[10],significant increase
CCOC(=O)N1CCC(N2CCC[C@@H](NC(=O)c3ccccc3Cl)C2)CC1 [20j],EC50,[1],> 10 µM
CCOC(=O)N1CCC(N2CCN(C(=O)c3ccccc3C)CC2)CC1 [compound 13],M1 activation,[2],less than 30%
CCOC(=O)N1CCC(NCCNC(=O)c2ccccc2C)CC1 [compound 8],EC50,[1],> 30 µM
same,EC50,[11],> 30 µM
same,activity in radioligand binding panel,[12],≤ 50%
same,soluble APP (sAPPα),[13],significant increase
same,effect on NMDA receptor currents,[14],potentiated NMDA receptor currents
CCOC(=O)N1CCC(N2CCC[C@@H](NC(=O)c3cccc(F)c3)C2)CC1 [20c],EC50,[1],> 10 µM
CCOC(=O)N1CCC(N2CCC[C@H](NC(=O)c3ccccc3C)C2)CC1 [compound 16],M1 activation,[2],inactive
CCOC(=O)N1CCC(N2CCC[C@@H](NC(=O)C3CCCC3)C2)CC1 [20k],EC50,[1],> 10 µM
